Data set [1] relates to S. aureus USA300.
The subject of data set [2] is S. aureus USA300. Kind of data set: Membrane permeation, propidium iodide probe. The format is cell-based, Staphylococcus aureus. The following applies: peptides at 3.1 μM; antibiotics at their MIC values. In short, it runs like this: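 Serially diluted test compound was combined with propidium iodide (20 μM) and bacteria in TSB at final OD600 ~0.1. Incubated at 37°C with shaking at 100 rpm. Fluorescence (ex 584 nm, em 620 nm) was read every 5 min for 2 h. Each condition was run in duplicate.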

The test system of a further data set is fungal protease K. The following applies: cited from earlier work.
In a further data set the test system is chymotrypsin. The conditions noted are these: cited from earlier work.
Where [3] appears, read: S. aureus USA300, MIC values used in Figure 9B.

Where two headings read alike, the source gives them in different places.

With `CN[C@H](CC(C)C)C(=O)N[C@H]1C(=O)N[C@@H](CC(N)=O)C(=O)N[C@H]2C(=O)N[C@H]3C(=O)N[C@H](C(=O)N[C@H](C(=O)O)c4cc(O)cc(O)c4-c4cc3ccc4O)[C@H](O)c3ccc(c(Cl)c3)Oc3cc2cc(c3O[C@@H]2O[C@H](CO)[C@@H](O)[C@H](O)[C@H]2O[C@H]2C[C@](C)(N)[C@H](O)[C@H](C)O2)Oc2ccc(cc2Cl)[C@H]1O` [vancomycin], in the data set on S. aureus USA300 [1] (setting [3]), the MIC of antibiotics worked out at 0.78 µM. Moreover, in the data set on S. aureus USA300 [2], the “membrane permeation of S. aureus USA300 (PI fluorescence)” value is given as “no membrane permeation”.

For the molecule `CCCCCCCCCC(=O)N[C@@H](Cc1c[nH]c2ccccc12)C(=O)N[C@H](CC(N)=O)C(=O)N[C@@H](CC(=O)O)C(=O)N[C@@H]1C(=O)NCC(=O)N[C@@H](CCCN)C(=O)N[C@@H](CC(=O)O)C(=O)N[C@H](C)C(=O)N[C@@H](CC(=O)O)C(=O)NCC(=O)N[C@H](CO)C(=O)N[C@@H]([C@H](C)CC(=O)O)C(=O)N[C@@H](CC(=O)c2ccccc2N)C(=O)O[C@@H]1C` [daptomycin], in the data set with S. aureus USA300 [1] (USA300, 20 h), the MIC of antibiotics worked out at 0.78 µM.

Take `CO[C@H]1/C=C/O[C@@]2(C)Oc3c(C)c(O)c4c(O)c(cc(O)c4c3C2=O)NC(=O)/C(C)=C\C=C\[C@H](C)[C@H](O)[C@@H](C)[C@@H](O)[C@@H](C)[C@H](OC(C)=O)[C@@H]1C` [rifamycin]: the MIC of antibiotics in the data set on S. aureus USA300 [1] (setting [3]) was found to be 0.2 µM. The “membrane permeation of S. aureus USA300 (PI fluorescence)” value in the data set on S. aureus USA300 [2] was “no membrane permeation”.

For “GF-17: synthetic peptide of LL-37 residues 17–32 plus an extra N-terminal glycine (FKRIVQRIKDFLRNLV; extra N-terminal glycine)”, in the data set with fungal protease K, the “resistance to fungal protease K” value is given as “but not GF-17, is resistant”. In addition, in the data set with chymotrypsin, the resistance to chymotrypsin result was “but not GF-17, is resistant”.
